From ChEMBL document CHEMBL1926589, “2-Anilinonicotinyl linked 2-aminobenzothiazoles and [1,2,4]triazolo[1,5-b] [1,2,4]benzothiadiazine conjugates as potential mitochondrial apoptotic inducers” (Bioorg Med Chem, 2011)
Active and inactive are the calls of the source. The calls are words filed in the database; no cut-off is given here.

Legend:
HL-60 [1] = experiment: Induction of apoptosis in human HL60 cells assessed as decrease in size at 1 uM after 12 hrs by scanning electron microscopy; assay type: functional, cell-based
In short: (§1)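 HL-60 cells at 2 x 10^5/ml in 10% FCS medium exposed to 0.5 or 1 µM for 6–48 h; DMSO vehicle controls. Cells fixed in 2.5% glutaraldehyde in 0.1 M phosphate (pH 7.2) at 4 °C for 1 h, post-fixed in 1% OsO4 and ethanol-dehydrated. Critical-point dried, gold-coated, and imaged by SEM at 40 kV.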

HL-60 [2] = experiment: Induction of apoptosis in human HL60 cells assessed as PARP cleavage at 1 uM after 24 hrs by Western blotting; assay type: functional, cell-based
In short: (§2)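 HL-60 cells treated 24 h and lysed in RIPA buffer on ice; protein measured by Bradford against a BSA standard. 50 µg resolved by SDS-PAGE and transferred to PVDF, blocked in 5% milk/TBST, then primary antibodies 1:1000 for 2 h and HRP secondary 1:1000 for 1 h. ECL detection with β-actin as loading control; bands quantified by densitometry.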

HL-60 [3] = experiment: Induction of apoptosis in human HL60 cells at 0.5 uM after 48 hrs by scanning electron microscopy; assay type: functional, cell-based; in short: as §1
HL-60 [4] = experiment: Inhibition of Bcl-2 expression in human HL60 cells at 1 uM after 24 hrs by Western blotting; assay type: functional, cell-based; in short: as §2
HL-60 [5] = experiment: Induction of apoptosis in human HL60 cells assessed as decrease in mitochondrial membrane potential at 1 uM after 24 hrs using rhodamine 123 staining by flow cytometry; assay type: functional; set-up: scale not given: the % may be the effect or the level left
In short: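 HL-60 cells (1 x 10^5 per 1.5 mL) treated 24 h, then stained with rhodamine-123 (5 µg/mL final) for 1 h. Washed, and propidium iodide (5 µg/mL) added just before reading. FL-1 fluorescence from 10,000 events; percentage of low Rh-123 cells taken as loss of membrane potential. Mean ± SD, n=3.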

HL-60 [6] = experiment: Induction of apoptosis in human HL60 cells assessed as nuclear fragmentation at 1 uM after 24 hrs by DAPI staining-based fluorescence microscopy; assay type: functional, cell-based
In short: (§3)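 HL-60 or PC-3 cells treated at 1 µM for 24 h. Air-dried smears fixed in methanol at −20 °C for 20 min and stained with DAPI (1 µg/mL) for 20 min at room temperature in the dark. Mounted in 90% glycerol/PBS and examined by fluorescence microscopy for nuclear morphology.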

SW-620 = experiment: Growth inhibition of human SW620 cells at 10 uM by sulforhodamine B assay; assay type: functional; settings: read-out: GI
In short: (§4)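 Single-dose 10 µM screen by sulforhodamine B assay, reported as percent inhibition of cell proliferation. Cells grown in medium with 10% heat-inactivated FBS at 37 °C, 5% CO2, and treated at about 70% confluence or in log phase. Compounds dissolved in DMSO; controls received vehicle (<0.5% v/v).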

IMR-32 = experiment: Growth inhibition of human IMR32 cells at 10 uM by sulforhodamine B assay; assay type: functional; settings: read-out: GI; in short: as §4
SiHa = experiment: Induction of apoptosis in human SiHa cells assessed as DNA ladder formation at 10 uM after 24 hrs by agarose gel electrophoresis; assay type: functional, cell-based
In short: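 Cells treated 24 h, then 2 x 10^6 cells lysed (Triton X-100 buffer, pH 8.0) with RNase at 37 °C for 90 min and proteinase-K at 50 °C for 1 h. DNA phenol/chloroform-extracted and ethanol-precipitated, then run on 1.8% agarose at 50 V for 1.5 h in TAE. Ladders viewed under UV.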

HL-60 [7] = experiment: Induction of apoptosis in human HL60 cells assessed as blebbing of plasma membrane at 1 uM after 12 hrs by scanning electron microscopy; assay type: functional, cell-based; in short: as §1
HCT-15 = experiment: Growth inhibition of human HCT15 cells at 10 uM by sulforhodamine B assay; assay type: functional; settings: read-out: GI; in short: as §4
HL-60 [8] = experiment: Cell cycle arrest in human HL60 cells assessed as accumulation at sub-G0 phase measuring DNA damage at 1 uM after 24 hrs using propidium iodide staining by flow cytometry (reference value: 1%); assay type: functional
In short: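 HL-60 cells (1 x 10^5 per 1.5 mL) treated 24 h, then fixed in 70% cold ethanol at −20 °C overnight. RNase digestion (400 µg/ml) at 37 °C for 45 min, then propidium iodide (10 µg/ml) for 30 min. Flow cytometry on 10,000 events, FL2-A vs FL2-W, with doublet discrimination. Sub-G0 (hypodiploid) peak taken as apoptotic cells. Mean ± SD of three independent experiments.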

PC-3 = experiment: Induction of apoptosis in human PC3 cells assessed as nuclear fragmentation at 1 uM after 24 hrs by DAPI staining-based fluorescence microscopy; assay type: functional, cell-based; in short: as §3
[9] = Therapeutic ratio of IC50 for african green monkey CV1 cells to IC50 for human HL60 cells; assay type: ADME, cell-based, HL-60; settings: CV1 cells and HL60 cells, read-out: Ratio IC50
HL-60 [10] = experiment: Induction of apoptosis in human HL60 cells assessed as caspase9 activation using LEHD-AMC as substrate at 1 uM after 24 hrs by fluorimetry relative to control; assay type: functional
In short: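 HL-60 cells (2 x 10^6) treated 24 h, washed and lysed. Caspase-3, -8 and -9 activities in lysates measured fluorometrically with a commercial caspase fluorescent assay kit. Two independent experiments, each in duplicate.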

For `O=C(Nc1nc2ccc([N+](=O)[O-])cc2s1)c1cccnc1Nc1cc(F)c(F)c(F)c1`, the Activity (HL-60 [1]) was “Active”, the Activity (HL-60 [2]) was “Active” and the Activity (HL-60 [3]) was “inactive”. For the same compound, the inhibition (HL-60 [4]) was “inactive”, the Activity (HL-60 [5]) was 45% and the Activity (HL-60 [6]) was “Active”. The inhibition of growth at 10 µM (SW-620) was 70%, the inhibition of growth at 10 µM (IMR-32) was 72% and the Activity (SiHa) was “inactive”. The Activity (HL-60 [7]) was “Active”, the inhibition of growth at 10 µM (HCT-15) was 62% and the Activity (HL-60 [8]) was 94%. For the same compound, the Activity (PC-3) was “Active”, the selectivity ratio [9] was over 1250 and the “fold change (FC)” value (HL-60 [10]) was 2.
